In PubChem BioAssay AID651740 (Broad Institute, 2012) one finds inhibition data, which are given here for 17 compounds.

Screen size: about 5,600 compounds; about 1,200 (21%) were called active. Not shown: some 3% with an inconclusive outcome.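 The calls were made as follows: active = mean inhibition above about 95%, with at least 55% of replicates also reaching it (limit read from the data); inconclusive = meets just one of the two conditions; inactive = meets neither condition.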 These entries were drawn from the full list.

This assay in a line: inhibitors of intracellular T. cruzi replication, confirmation, NIH3T3 host cells, beta-gal parasites, cherry-pick, set 2 (AID 651740).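 Also: plate controls were neutral control median for no effect and positive control median for full effect.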 The conditions noted are these: T. cruzi beta-gal in NIH3T3, GalScreen luminescence, 90 h; at 2.09 µM; hits give high values. The method in brief: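 Timing: host attachment 3 h, co-culture ≥90 h, lysis 60 min / Test system: NIH/3T3 host cells with beta-gal T. cruzi Tulahuen C4 / Quantity: 5,000 fibroblasts/well / Dosing: single point, 100 nL compound in DMSO pinned per well / Buffer or medium: 2% FBS DMEM with PSG / Detection: GalScreen luminescence (substrate 1:25 in Buffer B) after cell lysis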
The term inhibition denotes the relative decrease from the control value, in per cent. In the case of `Cc1ccccc1S(=O)(=O)N1CC[C@H]2[C@H](CO)Nc3ccc(-c4cccc(F)c4)cc3[C@H]21`, the inhibition was 93.1% (inactive).

`C[C@H]1CN([C@@H](C)CO)S(=O)(=O)c2ccc(C3=CCCCC3)cc2O[C@@H]1CN(C)Cc1ccccc1`: the inhibition was 109% (active). For `CN(C)C(=O)c1ccc(-c2ccc([C@H]3[C@@H](CO)N4CCCCN(CC5CC5)C[C@H]34)cc2)cc1`, the inhibition was 60.8% (inactive). For the compound `CNC[C@H]1OCCCC[C@@H](C)Oc2ccc(NS(C)(=O)=O)cc2C(=O)N([C@H](C)CO)C[C@H]1C`, the inhibition is -9.33% (inactive).

Take `CC(C)CC#Cc1ccc2c(c1)O[C@H](CN(C)Cc1ccncc1)[C@H](C)CN([C@H](C)CO)S2(=O)=O`: the inhibition was 89.4% (inactive).

In the case of `C[C@@H]1CN([C@@H](C)CO)S(=O)(=O)c2ccc(C#Cc3ccc(F)cc3)cc2O[C@H]1CN(C)S(C)(=O)=O`, the inhibition is 27.8% (inactive). With `Cc1noc(C)c1S(=O)(=O)N(C)C[C@H]1Oc2ccc(N(C)C)cc2CC(=O)N([C@H](C)CO)C[C@@H]1C` the figure was -7.54% (inactive). As for `CC(=O)N(C)C[C@H]1Oc2cc(C#CCN(C)C)ccc2S(=O)(=O)N([C@@H](C)CO)C[C@@H]1C`, the figure is 91.3% (inactive); as for `C[C@@H]1CN([C@H](C)CO)C(=O)c2cc(NS(=O)(=O)c3cccs3)ccc2O[C@@H](C)CCCCO[C@H]1CN(C)Cc1ccc(C(F)(F)F)cc1`, 112% (active). With `C[C@@H]1CCCCO[C@H](CN(C)C(=O)Nc2ccc(C(F)(F)F)cc2)[C@H](C)CN([C@H](C)CO)C(=O)c2cc(NC(=O)Nc3ccc(C(F)(F)F)cc3)ccc2O1` the figure was 115% (active).

With `O=C(Nc1cccc(F)c1)N1CCCCN2[C@H](CO)[C@H](c3ccc(C#CC4CC4)cc3)[C@@H]2C1`, the inhibition is 89.3% (inactive). With `CN(C)C(=O)c1ccc(-c2ccc([C@@H]3[C@H](CO)N4CCCCN(S(C)(=O)=O)C[C@@H]34)cc2)cc1` the figure was 17.3% (inactive); with `CC(C)NC(=O)Nc1ccc2c(c1)C(=O)N([C@@H](C)CO)C[C@H](C)[C@H](CN(C)S(=O)(=O)c1ccc(Cl)cc1)OCCCC[C@H](C)O2`, 99.7% (active); with `COc1ccc(-c2ccc3c(c2)[C@@H]2[C@@H](CCN2C(=O)Cc2ccccn2)[C@H](CO)N3C)cc1`, 84.9% (inactive). With `CC(C)(C)[S@@](=O)N1Cc2cc(C(=O)NCc3ccc4c(c3)OCO4)nc(-c3cccc(-c4ccccc4)c3)c2[C@H]1CCO`, the inhibition was 91.6% (inactive). For the compound `COc1ccc(CN(C)C[C@H]2Oc3ccc(NS(=O)(=O)c4ccc(Cl)cc4)cc3CC(=O)N([C@@H](C)CO)C[C@H]2C)cc1`, the inhibition was 33.6% (inactive). As for `CN1c2ccc(-c3ccccc3)cc2[C@@H]2[C@@H](CCN2C(=O)c2ccncc2)[C@@H]1CO`, the figure is 64.5% (inactive).
